# Results from ChEMBL document CHEMBL4229364, “Structure-activity relationships of 2, 4-disubstituted pyrimidines as dual ERα/VEGFR-2 ligands with anti-breast cancer activity” (Eur J Med Chem, 2018).
# Calls of active or inactive are those of the source. The calls are words filed in the database; no cut-off is given here.
# Legend:
# [1] = target: T1, Estrogen receptor (Homo sapiens) (UniProt P03372); test: Antagonist activity at ERalpha in human MCF7 cells assessed as reduction in E2-induced progesterone receptor mRNA level at 0.4 uM by RT-PCR method; assay type: cell-based
# T1 sequence (whole entry): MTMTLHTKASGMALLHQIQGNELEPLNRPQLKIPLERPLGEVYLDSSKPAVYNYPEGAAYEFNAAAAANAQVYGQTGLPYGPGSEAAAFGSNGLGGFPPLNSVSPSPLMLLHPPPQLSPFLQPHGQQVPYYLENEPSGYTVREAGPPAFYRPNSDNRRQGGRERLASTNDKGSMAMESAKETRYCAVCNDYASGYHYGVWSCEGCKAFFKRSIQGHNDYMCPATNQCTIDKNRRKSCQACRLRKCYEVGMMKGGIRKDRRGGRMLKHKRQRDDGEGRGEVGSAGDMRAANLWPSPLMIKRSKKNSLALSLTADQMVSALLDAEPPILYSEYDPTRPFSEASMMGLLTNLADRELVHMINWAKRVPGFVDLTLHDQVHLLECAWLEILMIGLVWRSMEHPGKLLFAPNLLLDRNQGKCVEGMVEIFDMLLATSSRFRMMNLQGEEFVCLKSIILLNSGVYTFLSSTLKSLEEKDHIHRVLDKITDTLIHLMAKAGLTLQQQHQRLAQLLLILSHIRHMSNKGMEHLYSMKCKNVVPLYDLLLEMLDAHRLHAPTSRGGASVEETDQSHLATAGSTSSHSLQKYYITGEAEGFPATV
# In short: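 Quantitative RT-PCR of progesterone receptor mRNA in MCF-7 cells. RNA was reverse transcribed to cDNA and amplified with SYBR Green: 95°C 2 min, then 40 cycles of 95°C 10 s, 60°C 30 s, 95°C 10 s. Signal was normalized to GAPDH and quantified by ΔΔCT. Values are mean ± SD, n=3, compared against the E2 group.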
# [2] = target: T2, Vascular endothelial growth factor receptor 2 (Homo sapiens, UniProt P35968); conditions: at 10 µM
# HUVEC = test: Antiproliferative activity against HUVEC after 48 hrs by MTT assay; assay type: functional, cell-based; conditions: Homo sapiens
# In short: (§1)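 MTT assay. Cells were grown in RPMI1640 with 10% FBS and penicillin/streptomycin at 37°C, 5% CO2, seeded at 1×10^5/mL and rested 24 h. Compound was added at 4×10^-5 to 1×10^-6 mol/L for 48 h; controls received 1% DMSO. MTT (5 mg/mL) was added for 4 h in the dark and the formazan dissolved in DMSO. A490 was read and IC50 derived.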
# MCF7 [3] = test: Effect on total RAF1 protein expression in human MCF7 cells at 0.5 uM after 24 hrs by Western blot analysis; assay type: ADME, cell-based; conditions: mcf7, 24 h
# MCF7 [4] = test: Antimigratory activity against human MCF7 cells at 0.5 to 1 uM after 48 hrs by crystal violet staining based microscopic method; assay type: functional, cell-based
# In short: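 Transwell assay on Matrigel-coated membranes, 5×10^4 cells per well. Cells were treated at plating. After 24 h the invading cells were fixed, with 48 h seeding. Cells were stained with crystal violet (0.1% in 20% methanol) and counted by microscopy. Treatments were 0.5 and 1 µM, with DMSO as vehicle control.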
# [5] = target: T2, Vascular endothelial growth factor receptor 2; test: Inhibition of VEGFR2 (unknown origin) using TK substrate after 1 hr by HTRF assay
# MCF7 [6] = test: Induction of apoptosis in human MCF7 cells after 24 hrs by Annexin V-FITC/propidium iodide staining based flow cytometry; assay type: functional, cell-based
# [7] = target: T2, Vascular endothelial growth factor receptor 2; conditions: HUVEC, at 1 µM
# MCF7 [8] = test: Induction of apoptosis in human MCF7 cells assessed as live cells at 1 uM after 24 hrs by Annexin V-FITC/propidium iodide staining based flow cytometry (reference value: 87.5%); assay type: functional
# [9] = target: RAF proto-oncogene serine/threonine-protein kinase (Homo sapiens) (UniProt P04049); test: Inhibition of RAF1 phosphorylation in human MCF7 cells at 0.5 uM after 24 hrs by Western blot analysis; assay type: cell-based
# T47D = test: Antiproliferative activity against human T47D cells after 48 hrs by MTT assay; assay type: functional, cell-based; in short: as §1
# Ishikawa = test: Antiproliferative activity against human Ishikawa cells after 48 hrs by MTT assay; assay type: functional, cell-based; in short: as §1
# MCF7 [10] = test: Induction of apoptosis in human MCF7 cells assessed as early apoptotic cells at 1 uM after 24 hrs by Annexin V-FITC/propidium iodide staining based flow cytometry (reference value: 4.46%); assay type: functional
# [11] = target: Mitogen-activated protein kinase; ERK1/ERK2 (Homo sapiens) (UniProt P27361+P28482); test: Inhibition of ERK1/ERK2 phosphorylation in human MCF7 cells at 0.5 uM after 24 hrs by Western blot analysis; assay type: cell-based
# MDA-MB-231 = test: Antiproliferative activity against human MDA-MB-231 cells after 48 hrs by MTT assay; assay type: functional, cell-based; in short: as §1
# MCF7 [12] = test: Antiproliferative activity against human MCF7 cells after 48 hrs by MTT assay; assay type: functional, cell-based; conditions: MCF7, 48 h; in short: as §1
# MCF7 [13] = test: Induction of apoptosis in human MCF7 cells assessed as early apoptotic cells at 0.5 uM after 24 hrs by Annexin V-FITC/propidium iodide staining based flow cytometry (reference value: 4.46%); assay type: functional
# MCF7 [14] = test: Potency index, ratio of raloxifene IC50 to compound IC50 for antiproliferative activity against human MCF7 cells; assay type: functional
# In short: (§2)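 Potency index is the reference drug's MCF-7 MTT IC50 divided by the compound's IC50. Reference drugs were tamoxifen or raloxifene. Cells received 48 h exposure over 4×10^-5 to 1×10^-6 mol/L with a 1% DMSO control, then A490 readout.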
# Chorioallantoic membrane = test: In vivo antiangiogenic activity in chicken egg chorioallantoic membrane after 72 hrs; assay type: functional, organism-based; conditions: Gallus gallus
# In short: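 Chick CAM assay. Fertilized eggs were incubated 7 days at 37°C, then a window of about 1 cm² was opened in the shell. […] Eggs were incubated a further 72 h at 37°C and 60% humidity. CAM was fixed in acetone/ethanol for 10 min and vessels imaged.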
# MCF7 [15] = test: Induction of apoptosis in human MCF7 cells assessed as live cells at 0.5 uM after 24 hrs by Annexin V-FITC/propidium iodide staining based flow cytometry (reference value: 87.5%); assay type: functional
# MCF7 [16] = test: Induction of apoptosis in human MCF7 cells assessed as late apoptotic cells at 1 uM after 24 hrs by Annexin V-FITC/propidium iodide staining based flow cytometry (reference value: 6.01%); assay type: functional
# MCF7 [17] = test: Potency index, ratio of tamoxifen IC50 to compound IC50 for antiproliferative activity against human MCF7 cells; assay type: functional; in short: as §2
# Estrogen receptor = target: T3, Estrogen receptor (Homo sapiens, UniProt P03372); test: Displacement of Fluormone ES2 Green from full length human ER-alpha expressed in insect cells after 2 hrs by fluorescence polarization assay
# T3 sequence (P03372 whole entry): T1 sequence (whole entry)
# MCF7 [18] = test: Induction of apoptosis in human MCF7 cells assessed as late apoptotic cells at 0.5 uM after 24 hrs by Annexin V-FITC/propidium iodide staining based flow cytometry (reference value: 6.01%); assay type: functional
# MCF7 [19] = test: Induction of apoptosis in human MCF7 cells assessed as necrtotic cells at 0.5 uM after 24 hrs by Annexin V-FITC/propidium iodide staining based flow cytometry (reference value: 2.05%); assay type: functional
# MCF7 [20] = test: Induction of apoptosis in human MCF7 cells assessed as necrtotic cells at 1 uM after 24 hrs by Annexin V-FITC/propidium iodide staining based flow cytometry (reference value: 2.05%); assay type: functional
# T2 sequence (P35968 whole entry): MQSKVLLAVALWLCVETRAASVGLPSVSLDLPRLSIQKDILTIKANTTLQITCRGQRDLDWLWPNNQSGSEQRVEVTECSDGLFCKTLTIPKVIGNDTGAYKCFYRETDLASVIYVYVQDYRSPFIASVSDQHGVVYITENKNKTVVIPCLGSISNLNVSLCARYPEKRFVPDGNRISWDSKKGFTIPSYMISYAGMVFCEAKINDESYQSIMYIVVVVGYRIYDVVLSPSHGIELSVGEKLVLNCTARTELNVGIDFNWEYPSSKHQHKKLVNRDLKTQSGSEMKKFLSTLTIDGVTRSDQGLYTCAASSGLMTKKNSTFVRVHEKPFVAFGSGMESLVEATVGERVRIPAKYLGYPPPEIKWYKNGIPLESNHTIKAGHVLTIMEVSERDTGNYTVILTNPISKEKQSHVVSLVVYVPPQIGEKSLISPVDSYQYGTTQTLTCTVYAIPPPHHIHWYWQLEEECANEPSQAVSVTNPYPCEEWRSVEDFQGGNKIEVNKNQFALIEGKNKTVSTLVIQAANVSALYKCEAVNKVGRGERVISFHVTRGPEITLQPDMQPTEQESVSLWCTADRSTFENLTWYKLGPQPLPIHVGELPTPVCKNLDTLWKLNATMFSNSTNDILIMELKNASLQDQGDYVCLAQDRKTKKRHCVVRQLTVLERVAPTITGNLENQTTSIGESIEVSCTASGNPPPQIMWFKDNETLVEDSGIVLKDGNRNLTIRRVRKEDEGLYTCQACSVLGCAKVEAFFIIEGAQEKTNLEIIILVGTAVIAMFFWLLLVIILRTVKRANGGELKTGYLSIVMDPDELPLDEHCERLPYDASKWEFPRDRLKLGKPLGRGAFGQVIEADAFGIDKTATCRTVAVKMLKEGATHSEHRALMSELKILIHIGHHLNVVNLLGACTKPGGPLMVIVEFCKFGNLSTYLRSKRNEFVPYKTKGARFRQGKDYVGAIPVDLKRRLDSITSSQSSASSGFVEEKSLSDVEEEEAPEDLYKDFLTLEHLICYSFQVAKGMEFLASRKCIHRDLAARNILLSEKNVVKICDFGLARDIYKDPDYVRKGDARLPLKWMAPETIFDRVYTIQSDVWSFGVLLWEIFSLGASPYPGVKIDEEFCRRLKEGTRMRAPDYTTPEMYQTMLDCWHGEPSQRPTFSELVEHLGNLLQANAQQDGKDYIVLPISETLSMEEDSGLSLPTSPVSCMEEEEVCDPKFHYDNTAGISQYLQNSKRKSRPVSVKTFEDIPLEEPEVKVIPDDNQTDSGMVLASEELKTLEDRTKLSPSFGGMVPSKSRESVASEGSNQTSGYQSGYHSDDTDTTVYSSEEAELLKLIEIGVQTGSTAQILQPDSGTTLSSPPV
# Sequence of RAF proto-oncogene serine/threonine-protein kinase (Homo sapiens) (P04049 whole entry): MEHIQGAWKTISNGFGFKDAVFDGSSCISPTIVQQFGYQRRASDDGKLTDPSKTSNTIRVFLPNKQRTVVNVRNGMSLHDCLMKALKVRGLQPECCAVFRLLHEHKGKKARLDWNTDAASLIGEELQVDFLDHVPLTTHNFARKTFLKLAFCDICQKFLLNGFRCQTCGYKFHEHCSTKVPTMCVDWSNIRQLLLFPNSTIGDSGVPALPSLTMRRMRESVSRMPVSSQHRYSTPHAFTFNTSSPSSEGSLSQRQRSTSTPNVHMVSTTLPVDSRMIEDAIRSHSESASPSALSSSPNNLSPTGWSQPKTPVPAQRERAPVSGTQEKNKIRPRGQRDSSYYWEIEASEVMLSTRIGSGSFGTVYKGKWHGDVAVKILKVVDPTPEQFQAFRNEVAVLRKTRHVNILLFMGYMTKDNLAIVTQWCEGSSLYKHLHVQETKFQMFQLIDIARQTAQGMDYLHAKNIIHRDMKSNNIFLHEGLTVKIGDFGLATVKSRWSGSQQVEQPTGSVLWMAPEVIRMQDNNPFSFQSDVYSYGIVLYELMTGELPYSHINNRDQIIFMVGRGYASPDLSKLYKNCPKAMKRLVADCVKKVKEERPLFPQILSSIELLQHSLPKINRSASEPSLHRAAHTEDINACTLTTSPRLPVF
# Sequence of Mitogen-activated protein kinase; ERK1/ERK2 (Homo sapiens) (P27361 whole entry, looked up): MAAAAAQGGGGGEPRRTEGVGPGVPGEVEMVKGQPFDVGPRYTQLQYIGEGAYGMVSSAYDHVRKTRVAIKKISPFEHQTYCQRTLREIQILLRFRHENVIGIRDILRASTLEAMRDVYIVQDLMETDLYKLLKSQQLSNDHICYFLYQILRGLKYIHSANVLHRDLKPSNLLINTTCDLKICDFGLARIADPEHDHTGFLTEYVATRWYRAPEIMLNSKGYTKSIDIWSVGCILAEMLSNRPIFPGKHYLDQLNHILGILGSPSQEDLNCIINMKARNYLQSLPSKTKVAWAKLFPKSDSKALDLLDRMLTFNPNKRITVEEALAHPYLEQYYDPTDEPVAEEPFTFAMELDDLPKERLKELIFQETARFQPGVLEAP
# Sequence of Mitogen-activated protein kinase; ERK1/ERK2 (Homo sapiens) (P28482 whole entry, looked up): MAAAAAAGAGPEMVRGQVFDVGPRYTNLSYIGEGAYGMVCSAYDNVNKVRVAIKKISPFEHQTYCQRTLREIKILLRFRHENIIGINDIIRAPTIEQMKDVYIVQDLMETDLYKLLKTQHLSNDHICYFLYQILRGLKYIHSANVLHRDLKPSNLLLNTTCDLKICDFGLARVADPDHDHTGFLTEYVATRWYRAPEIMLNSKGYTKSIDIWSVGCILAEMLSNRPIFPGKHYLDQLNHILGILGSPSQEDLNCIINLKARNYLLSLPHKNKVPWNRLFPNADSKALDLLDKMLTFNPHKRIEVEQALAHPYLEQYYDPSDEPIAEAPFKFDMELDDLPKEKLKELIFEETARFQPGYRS
compound,measurement,setting,value
Oc1ccc(-c2nc(Cl)c(-c3ccccc3)c(Oc3ccc(OCCN4CCCC4)cc3)n2)cc1,inhibition,[1],Active
same,inhibition,[2],91.1%
same,IC50,HUVEC,4.57 µM
same,Activity,MCF7 [3],Non-Toxic
same,Activity,MCF7 [4],Active
same,IC50,[5],0.085 µM
same,Activity,MCF7 [6],Dose-dependent effect
same,inhibition,[7],Active
same,Activity,MCF7 [8],65.7%
same,inhibition,[9],Active
same,Activity,T47D,Dose-dependent effect
same,IC50,T47D,2.73 µM
same,IC50,Ishikawa,5.93 µM
same,Activity,MCF7 [10],5.49%
same,inhibition,[11],Active
same,Activity,MDA-MB-231,Dose-dependent effect
same,IC50,"MDA-MB-231; MDA-MB-231, 48 h",3.81 µM
same,IC50,MCF7 [12],0.81 µM
same,Activity,MCF7 [13],8.89%
same,Ratio IC50,MCF7 [14],16
same,Activity,Chorioallantoic membrane,Dose-dependent effect
same,Activity,MCF7 [15],75.5%
same,Activity,MCF7 [16],28%
same,Ratio IC50,MCF7 [17],19 - 20
same,IC50,Estrogen receptor,1.64 µM
same,Activity,MCF7 [18],14.5%
same,Activity,MCF7 [19],1.11%
same,Activity,MCF7 [20],0.9%
CCN(CC)CC(=O)Nc1ccc(Nc2cc(Cl)nc(-c3ccc(OC)cc3)n2)cc1,inhibition,[2],44%
same,IC50,HUVEC,15 µM
same,IC50,[5],> 1 µM
same,IC50,Ishikawa,5.81 µM
same,IC50,MCF7 [12],> 40 µM
COc1ccc(-c2nc(Cl)cc(Nc3ccc(OCCN(C)C)cc3)n2)cc1,inhibition,[2],40%
same,IC50,HUVEC,6.31 µM
same,IC50,[5],> 1 µM
same,IC50,Ishikawa,5.67 µM
same,IC50,MCF7 [12],3.54 µM
COc1ccc(-c2nc(Cl)c(-c3ccccc3)c(Nc3ccc(NC(=O)CN4CCCC4)cc3)n2)cc1,inhibition,[2],87.3%
same,IC50,HUVEC,> 40 µM
same,IC50,[5],0.203 µM
same,IC50,Ishikawa,> 40 µM
same,IC50,MCF7 [12],> 40 µM
CN(C)CCOc1ccc(Nc2nc(-c3ccc(O)cc3)nc(Cl)c2-c2ccccc2)cc1,inhibition,[2],68.5%
same,IC50,HUVEC,13.8 µM
same,IC50,[5],> 1 µM
same,IC50,Ishikawa,37.1 µM
same,IC50,MCF7 [12],33.1 µM
same,IC50,Estrogen receptor,3.42 µM
O=C(c1ccc(OCCN2CCCCC2)cc1)c1c(-c2ccc(O)cc2)sc2cc(O)ccc12 [RALOXIFENE],IC50,Ishikawa,24.4 µM
same,IC50,MCF7 [12],13.2 µM
COc1ccc(-c2nc(Cl)cc(Nc3ccc(NC(=O)CN(C)C)cc3)n2)cc1,inhibition,[2],66.2%
same,IC50,HUVEC,> 40 µM
same,IC50,[5],> 1 µM
same,IC50,Ishikawa,> 40 µM
same,IC50,MCF7 [12],> 40 µM
COc1ccc(-c2nc(Cl)cc(Oc3ccc(OCCN4CCCC4)cc3)n2)cc1,inhibition,[2],39.8%
same,IC50,HUVEC,15.8 µM
same,IC50,[5],> 1 µM
same,IC50,Ishikawa,25.5 µM
same,IC50,MCF7 [12],21.3 µM
same,IC50,Estrogen receptor,6.22 µM
CCN(CC)CCOc1ccc(Nc2nc(-c3ccc(O)cc3)nc(Cl)c2-c2ccccc2)cc1,inhibition,[2],76.9%
same,IC50,HUVEC,8.81 µM
same,IC50,[5],> 1 µM
same,IC50,Ishikawa,12 µM
same,IC50,MCF7 [12],35.6 µM
CC/C(=C(\c1ccccc1)c1ccc(OCCN(C)C)cc1)c1ccccc1 [TAMOXIFEN],IC50,Ishikawa,26.5 µM
same,IC50,MCF7 [12],15.5 µM
CCN(CC)CCOc1ccc(Nc2cc(Cl)nc(-c3ccc(OC)cc3)n2)cc1,inhibition,[2],89.7%
same,IC50,HUVEC,9.24 µM
same,IC50,[5],0.174 µM
same,IC50,Ishikawa,11.7 µM
same,IC50,MCF7 [12],36.8 µM
same,IC50,Estrogen receptor,4.74 µM
COc1ccc(-c2nc(Cl)c(-c3ccccc3)c(Nc3ccc(NC(=O)CN(C)C)cc3)n2)cc1,inhibition,[2],50.8%
same,IC50,HUVEC,10.3 µM
same,IC50,[5],> 1 µM
same,IC50,Ishikawa,17.1 µM
same,IC50,MCF7 [12],17.7 µM
